Rows were chosen to be rich in hits. Some 1.6% of all compounds tested hit in one or more screens of this group.
FLuc inh counter: counter-screen for luciferase assay inhibitors: firefly luciferase inhibition; hit rate 1.5% among 200,000; AID 1006; inhibition, % at 10 µM; P08659; ATPLite firefly luciferase biochemical luminescence, 10 min;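 active = inhibition above about 50% when tested at 10 µM, limit read from the data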
Target sequence (P08659 whole entry, looked up): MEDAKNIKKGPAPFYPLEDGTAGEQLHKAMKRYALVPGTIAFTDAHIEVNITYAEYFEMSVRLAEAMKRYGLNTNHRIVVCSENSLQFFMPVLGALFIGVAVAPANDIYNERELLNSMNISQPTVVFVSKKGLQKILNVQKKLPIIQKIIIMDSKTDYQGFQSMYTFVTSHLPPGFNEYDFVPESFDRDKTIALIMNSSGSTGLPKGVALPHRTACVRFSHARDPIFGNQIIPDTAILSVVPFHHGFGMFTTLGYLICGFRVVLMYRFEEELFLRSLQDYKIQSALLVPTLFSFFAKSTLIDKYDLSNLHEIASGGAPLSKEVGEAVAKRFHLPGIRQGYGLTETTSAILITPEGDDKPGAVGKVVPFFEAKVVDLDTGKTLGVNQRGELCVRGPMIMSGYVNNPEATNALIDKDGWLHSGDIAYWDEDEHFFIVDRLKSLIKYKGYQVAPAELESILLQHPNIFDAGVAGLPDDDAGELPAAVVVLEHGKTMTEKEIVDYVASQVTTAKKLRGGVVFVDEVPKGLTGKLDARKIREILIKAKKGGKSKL
C8 TRAIL sens: caspase-8 TRAIL sensitization. hit rate 1% among 360,000. NB7+C8 cells + TRAIL, ATPlite viability luminescence. inhibition (viability loss, TRAIL sensitization), % at 10 µM. AID 624354;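 active = compounds causing at least 50% loss of cell viability in the single-dose screen, relative to plate controls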
PPC-1+TRAIL kill: kills PPC-1 cancer cells in the presence of TRAIL; cell killing (% activity), % at 4 µM or 5 µM; AID 1443; hit rate 0.41% among 220,000; PPC-1 cells + TRAIL, ATPLite viability luminescence;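 active = cell killing above 50% in the first pass at 4 µM, then a duplicate retest at 5 µM averaging 50% or more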;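 also: plate controls were cells with TRAIL plus DMSO for no effect and medium-only wells lacking cells for full effect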
FLuc stim CS: affects firefly luciferase, flagging false hits in luciferase stimulation screens. activation factor at 10 µM. 200,000 tested, under 10 active. AID 1027. ATPlite luciferase biochemical, luminescence, 10 min; 0 = ATP-free wells, 1 = DMSO control;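 active = luciferase activation factor, scaled between plate controls, of at least 2 with compound at 10 µM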
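Assay system: Luciferase/luciferin detection reagent, cell-free biochemical luciferase assay / Also added: ATP substrate / Schedule: 10 min at ambient temperature / Measured by: luminescence measurement of luciferase light output / Benchmarks: low control with PBS replacing ATP, high control enzyme plus ATP without compound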
* = called active by the depositor; . = no result given.

SMILES	FLuc inh counter	C8 TRAIL sens	PPC-1+TRAIL kill	FLuc stim CS
COC(=O)c1sc(NC(=S)NC(=O)c2cccc(C)c2)nc1C	50	51*	13	0.5
O=C(O)CSc1ncnc2nc[nH]c12	-6	11	-3	1.1
COc1ccc(-c2cc3c(=O)n(CC(=O)N4CCCCC4)ncn3n2)cc1	.	16	.	.
O=C(O)c1cccc(N/N=C/c2cn(-c3ccccc3)nc2-c2cccs2)c1	54*	21	4	0.5
CCN(CC(=O)NC(C)(C)C)C(=O)c1ccc2c(c1)S(=O)(=O)c1ccccc1C2=O	-4	-7	8	1
COc1cccc(/C=C2\CCc3ccccc3C2=O)c1	.	82*	-6	.
O=C(Nc1ccccc1)c1nc[nH]c1C(=O)Nc1ccccc1F	.	50*	.	.
COc1ccc(C(=O)Nc2cnccn2)cc1[N+](=O)[O-]	.	-1	.	.
O=C(Nc1ccc2c(c1)CCC2)c1ccccc1F	62*	57*	6	0.4
Cc1ccc(C)c(OCCC(=O)N2CCN(S(=O)(=O)c3ccc([N+](=O)[O-])cc3)CC2)c1	.	10	.	.
Oc1cc(CNC2CCCCC2)c(O)cc1CNC1CCCCC1	.	0	.	.
CN(C(=O)OC(C)(C)C)c1ccc(-c2nc3ccccc3s2)cc1	.	89*	.	.
c1ccc(-c2nc3ccccc3[nH]2)nc1	46	18	23	0.5
O=C(O)CSc1cc(NS(=O)(=O)c2ccc(Br)cc2)c2ccccc2c1O	.	48*	.	.
CN1CCCC(OC(=O)c2ccccc2Br)C1 (centres undefined)	.	-3	.	.
COc1ccccc1OCC(=O)NCCSCc1cccc(Cl)c1	-3	-1	4	1
N/C(=N\OC(=O)c1ccc(F)cc1)c1ccccc1	97*	1	6	0
CNc1ccc(/C=C2\CSc3ccccc3C2=O)cc1[N+](=O)[O-]	55*	23	21	0.4
COc1ccc(CCN(C)C(=O)C(CCSC)NC(=O)c2ccco2)cc1OC (centres undefined)	.	10	.	.
CCOc1cc(/C=N/Nc2nncc(-c3ccccc3)n2)ccc1O	8	-2	-4	0.9
Cc1ccc(C(=O)Nc2ncc([N+](=O)[O-])s2)cc1	.	77*	.	.
COc1nc(C)ccc1-c1noc(-c2ccccn2)n1	69*	47	31	0.3
COc1ccc(C)cc1NC(=O)NCc1ccccc1F	68*	33	30	0.3
N#Cc1c(NC(=O)c2ccccc2)sc2c1CCC2	22	24	17	0.8
Cc1c(Cl)cn2c(=O)cc(CN3CCN(c4ccc(F)cc4)CC3)nc2c1Cl	-3	.	4	1
SMILES	FLuc inh counter	C8 TRAIL sens	PPC-1+TRAIL kill	FLuc stim CS
CC(C)C[C@@]12C(=O)N(c3cccc(F)c3)C(=O)N1[C@H](c1ccc(Cl)cc1)[C@@H]1C(=O)N(C3CCCCC3)C(=O)[C@@H]12	.	7	.	.
Cc1ccc(CNc2ccc(N3CCOCC3)cc2)s1	73*	68*	15	0.3
Cc1ccc(C(=O)Nc2ncc(C)s2)o1	41	13	18	0.6
Cc1ccc(-n2nnnc2CNC(=O)c2ccc3c(c2)OCO3)cc1C	.	-19	.	.
O=C1Nc2cc(C(=O)NCCN3CCCCCC3)ccc2S/C1=C/c1ccccc1F	.	52*	.	.
CCc1ccc(-c2cc3c(=O)n(CC(=O)NCc4ccccc4F)ncn3n2)cc1	.	-5	.	.
C[C@H](CO)N1C[C@H](C)[C@@H](CN(C)C(=O)NC2CCCCC2)Oc2ccc(NC(=O)C3CC3)cc2C1=O	.	-10	.	.
COc1ccc(C(C(=O)NC2CCCCC2)N(C(=O)c2ccccn2)c2cccnc2)cc1 (centres undefined)	2	-4	.	1
Oc1ccc(/C=N/Nc2nn3cnnc3c3ccccc23)cc1	.	63*	34	.
Cc1ccc(/C(N)=N/OC(=O)c2ccc(F)cc2)cc1	68*	74*	9	0.3
COc1cc(C2Nc3ccccc3C(=O)N2c2ccccc2OC)ccc1O (centres undefined)	-2	3	14	1
Cc1cc(-c2ccccc2)nc(N/N=C/c2ccccc2)n1	.	65*	.	.
COc1ccc(CNC(=O)COC(=O)c2cccn2C)cc1	.	-3	.	.
Cc1ccn2cc(-c3cccc(NS(C)(=O)=O)c3)nc2c1	58*	27	32	0.4
COc1cc(C2C=C(c3cccs3)Nc3ncnn32)cc(OC)c1OC (centres undefined)	-5	-17	4	1.1
COc1ccc(C(=O)Nc2ccc([N+](=O)[O-])cn2)c(OC)c1	45	53*	17	0.5
O=C(Nc1cccc(Cl)c1)c1nc[nH]c1C(=O)NCCCNC(=O)c1[nH]cnc1C(=O)Nc1cccc(Cl)c1	.	50*	.	.
COC(=O)c1ccc(-c2nc3cc(N)ccc3o2)cc1	83*	56*	32	0.2
CNC(=O)c1ccc(-c2ccc(OC)cc2)s1	61*	31	36	0.4
Cc1cc(-c2nnc(SCC(=O)Nc3cccc(F)c3)n2N)n[nH]1	.	7	.	.
CNc1nnc(-c2ccc(OC)cc2)s1	63*	9	40	0.4
Cc1ccc(C)c(-c2nnc(NC(=O)c3ccco3)o2)c1	.	25	.	.
O=C(O)c1cccc(-n2cc(-c3cccc(C(F)(F)F)c3)cn2)c1	.	-30	.	.
CCCOc1ccc(-c2nnc(-c3cccs3)o2)cc1	40	32	2	0.6
Cc1cccc(C)c1NC(=O)c1csc(COCCO)n1	.	-13	.	.
SMILES	FLuc inh counter	C8 TRAIL sens	PPC-1+TRAIL kill	FLuc stim CS
O=C(/C=C/c1ccc(Cl)cc1Cl)N1CCc2ccccc21	63*	61*	38	0.4
COc1ccc(/C=C/C(=O)C23CC4CC(CC(C4)C2)C3)cc1CN1CCOCC1	0	14	-5	1
COc1ccc(-c2csc(C3=C(O)CN(CCCN4CCCC4=O)C3=N)n2)cc1OC	56*	12	26	0.4
COc1ccc(/C=N/N2C(=O)c3ccccc3C2=O)cc1	74*	-8	1	0.3
O=C(NC(=S)Nc1nc2c(s1)CCCC2)c1ccccc1	63*	71*	23	0.4
Cc1ccc(S(=O)(=O)N2CCCCC2)cc1C(=O)Nc1ccc(S(=O)(=O)Nc2ncccn2)cc1	.	-1	-20	.
COCCCNC1=C(Cl)C(=O)c2ccccc2C1=O	.	12	7	.
COc1cc(C(=O)OCC(=O)NC2CCCCCC2)ccc1OCC(C)C	.	-9	.	.
O=S1(=O)CC(c2ccccc2)=NN=C(c2ccccc2)C1	.	75*	.	.
C=Cc1ccc(Cn2c(C)c(C(=O)NCc3ccc(Cl)c(Cl)c3)sc2=O)cc1	.	54*	.	.
CCC(=O)Nc1ccc(C(=O)N/N=C/c2ccccc2[N+](=O)[O-])cc1	-2	7	20	1
CCCNC(=O)c1cc(C2CCCCN2C(=O)CCCc2ccccc2)on1 (centres undefined)	.	-13	.	.
Cn1c(=O)c2cc(NC(=S)NC3CCCCC3)ccc2n1-c1ccccc1	.	9	.	.
Cc1ccc(C(=O)Nc2nnc(C)s2)cc1	58*	48	18	0.4
O=C(c1ccccc1)c1cc(Cl)ccc1N1C(=O)C=CC1=O	58*	2	23	0.4
COc1cccc(/C=N/Nc2nc3ccccc3[nH]2)c1O	.	44	46	.
Cc1nc2ccc(S(=O)(=O)NCC(=O)Nc3cccc(F)c3)cc2s1	-1	-5	14	1
COc1ccc(/C=N/Nc2cc(C)nc3ccc(Br)cc23)cc1	.	49*	.	.
COc1ccc(OC)c(NC(=O)CCN2C(=O)c3ccccc3C2=O)c1	.	-7	.	.
